This passage reports Activity and inhibition of growth results from ChEMBL document CHEMBL3045023, “Design, synthesis, and antiviral activity evaluation of phenanthrene-based antofine derivatives” (2012).

Common to all, as to format: functional
In assay [1] the test system is Tobacco mosaic virus. In words: Antiviral activity against Tobacco mosaic virus (TMV) inoculation on Nicotiana tabacum L. whole leaves assessed as virus infection curative effect at 500 ug/mL measured 3 to 4 days post inoculation. In outline: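 Whole N. tabacum L. leaves of the same age were inoculated with TMV (6.0 × 10−3 mg/mL), then washed and dried. Compound was then smeared on the left half and solvent on the right half as control. Local lesions were counted 3–4 days post-inoculation, in triplicate. Inhibition % was calculated from average lesion numbers versus control.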

Assay [2] has as its system Tobacco mosaic virus. In words: Antiviral activity against Tobacco mosaic virus (TMV) inoculation on Nicotiana tabacum L. whole leaves assessed as virus inactivation effect at 500 ug/mL measured 3 to 4 days post inoculation. An outline of the steps: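 TMV was mixed with an equal volume of compound solution for 30 min. The mixture was inoculated on the left half of N. tabacum L. leaves, and virus mixed with solvent on the right half as control. Local lesions were recorded 3–4 days post-inoculation, in triplicate. Inhibition % was calculated from average lesion numbers versus control.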

The subject of assay [3] is Tobacco mosaic virus. In words: Antiviral activity against Tobacco mosaic virus (TMV) inoculation on Nicotiana tabacum L. whole leaves assessed as virus infection protective effect at 500 ug/mL measured 3 to 4 days post inoculation. An outline of the steps:
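On N. tabacum L. leaves of the same age, compound was smeared on the left half and solvent on the right half as control. After 12 h, leaves were dusted with silicon carbide, brush-inoculated with TMV (6 × 10−3 mg/mL), then washed. Local lesions were counted 3–4 days later, in triplicate. Inhibition % was calculated from average lesion numbers versus control.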

In assay [4] the test system is Tobacco mosaic virus. In words: Antiviral activity against Tobacco mosaic virus (TMV) assessed as inhibition of viral growth at 500 ug/mL. The following applies: read-out: GI. An outline of the steps: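 Leaves of 5–6-growth-stage tobacco were rub-inoculated with TMV juice (5.88 × 10−2 μg/mL), then cut into halves along the main vein. One half was immersed in 500 μg/mL compound and the other in double-distilled water, each for 20 min. Halves were cultured at 25 °C for 72 h, with at least 3 replicates. Inhibition % = (control − treated average lesion number)/control × 100.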

On to `CCN(CC)C(=O)[C@H]1CCCCN1Cc1c(Br)c2cc(OC)c(OC)cc2c2cc(OC)ccc12`, for which the Activity came to 17.6% in the assay with Tobacco mosaic virus [1], 15.4% in the assay with Tobacco mosaic virus [2] and 21.3% in the assay on Tobacco mosaic virus [3]. In the assay on Tobacco mosaic virus [4], the inhibition of growth at 500 µg/mL was determined as 12.1%.

`CCN(CC)C(=O)[C@H]1CCCCN1Cc1c(Br)c2cc(OC)c(OC)cc2c2cc(OC)c(OC)cc12`: the Activity in the assay with Tobacco mosaic virus [1] turned out to be 14.2%; in the assay with Tobacco mosaic virus [2], 13.7%; in the assay with Tobacco mosaic virus [3], 21.7%. The inhibition of growth at 500 µg/mL in the assay with Tobacco mosaic virus [4] was found to be 23.5%.

For `COc1cc2c(Br)c(CN3CCC[C@H]3C(=N)OC(C)(C)C)c3cc(OC)c(OC)cc3c2cc1OC`, the results for the Activity with Tobacco mosaic virus [1], in the assay with Tobacco mosaic virus [2] and with Tobacco mosaic virus [3] were 40.3%, 36.6% and 42.2%, respectively. The inhibition of growth at 500 µg/mL in the assay on Tobacco mosaic virus [4] was 39.7%.

As for `COc1ccc(/C=C(/C(=O)N2CCC[C@H]2CO)c2ccc(OC)c(OC)c2)cc1OC`, the Activity stood at 18.1% in the assay with Tobacco mosaic virus [1], 20.9% in the assay on Tobacco mosaic virus [2] and 19.3% in the assay on Tobacco mosaic virus [3]. The inhibition of growth at 500 µg/mL with Tobacco mosaic virus [4] amounted to 11.7%.

Regarding `COc1cc2c(Br)c(CN3CCC[C@@H]3C(N)=O)c3cc(OC)c(OC)cc3c2cc1OC`, the values for the Activity in the assay with Tobacco mosaic virus [1], with Tobacco mosaic virus [2] and in the assay with Tobacco mosaic virus [3] were 12.2%, 0% and 15.3%, respectively. Further, the inhibition of growth at 500 µg/mL with Tobacco mosaic virus [4] was found to be 10.5%.

With `CCN(CC)C(=O)[C@H]1CCCN1Cc1c(Br)c2ccc(OC)c(Br)c2c2cc(OC)c(OC)cc12`, the Activity with Tobacco mosaic virus [1] is on record as 13.3%; in the assay on Tobacco mosaic virus [2] it was 10.4%; in the assay on Tobacco mosaic virus [3], 20.3%. Moreover, in the assay on Tobacco mosaic virus [4], the inhibition of growth at 500 µg/mL was found to be 22.4%.

Regarding `CCN(CC)C(=O)[C@H]1CCCN1Cc1c(Br)c2cc(OC)c(OC)cc2c2c(Br)c(OC)ccc12`, the figures for the Activity in the assay with Tobacco mosaic virus [1], in the assay on Tobacco mosaic virus [2] and in the assay on Tobacco mosaic virus [3] were 35.8%, 30.2% and 39.2%, respectively. The inhibition of growth at 500 µg/mL in the assay with Tobacco mosaic virus [4] was 42.6%.

In the case of `CCN(CC)C(=O)[C@@H]1CCCN1Cc1c(Br)c2ccc(OC)cc2c2cc(OC)c(OC)cc12`, the Activity with Tobacco mosaic virus [1] came to 8.9%; in the assay with Tobacco mosaic virus [2], 23.7%; with Tobacco mosaic virus [3], 16.8%. The inhibition of growth at 500 µg/mL with Tobacco mosaic virus [4] was 12.5%.

In the case of `CCN(CC)C(=O)[C@@H]1CCCN1Cc1c(Br)c2cc(OC)c(OC)cc2c2cc(OC)c(OC)cc12`, the Activity in the assay with Tobacco mosaic virus [1] is recorded as 21.6%; with Tobacco mosaic virus [2] it was 22%; with Tobacco mosaic virus [3] it was 25.3%. Also, in the assay on Tobacco mosaic virus [4], the inhibition of growth at 500 µg/mL amounted to 17.2%.

As to `COc1ccc2c(Br)c(CN3CCC[C@H]3C#N)c3cc(OC)c(OC)cc3c2c1`, the Activity in the assay on Tobacco mosaic virus [1] worked out at 18.9%; in the assay on Tobacco mosaic virus [2] it was 27.7%; in the assay with Tobacco mosaic virus [3] it was 24.5%. Further, the inhibition of growth at 500 µg/mL in the assay on Tobacco mosaic virus [4] was 20.9%.

For the compound `COc1cc2c(Br)c(CBr)c3cc(OC)c(OC)cc3c2cc1OC`, the results for the Activity with Tobacco mosaic virus [1], in the assay on Tobacco mosaic virus [2] and with Tobacco mosaic virus [3] were 1.8%, 4.3% and 5.2%, respectively. Besides, the inhibition of growth at 500 µg/mL with Tobacco mosaic virus [4] was 6.1%.

Turning to `COc1cc2cc(CN3CCC[C@H]3CO)c3cc(OC)c(OC)cc3c2cc1OC`, the results for the Activity with Tobacco mosaic virus [1], in the assay on Tobacco mosaic virus [2] and in the assay with Tobacco mosaic virus [3] were 23.5%, 17.4% and 25.2%, respectively. Further, the inhibition of growth at 500 µg/mL in the assay on Tobacco mosaic virus [4] is 15.9%.

Take `CC(=O)N1CN(C(C)=O)C(=O)NC1=O`: the inhibition of growth at 500 µg/mL in the assay with Tobacco mosaic virus [4] was determined as 50%.

Turning to `COc1cc2cc(C(=O)N3CCCCC3)c3cc(OC)c(OC)cc3c2cc1OC`, the Activity with Tobacco mosaic virus [1] was found to be 28.9%; with Tobacco mosaic virus [2], 24.5%; in the assay on Tobacco mosaic virus [3], 30.6%. In the assay on Tobacco mosaic virus [4], the inhibition of growth at 500 µg/mL turned out to be 32.5%.

On to `O=C1NCNC(=O)N1`, for which the inhibition of growth at 500 µg/mL in the assay on Tobacco mosaic virus [4] was 50%.

With `CCN(CC)C(=O)[C@@H]1CCCN1Cc1c(Br)c2cc(OC)c(OC)cc2c2c(Br)c(OC)ccc12`, the Activity came to 23.5% with Tobacco mosaic virus [1], 20.7% in the assay on Tobacco mosaic virus [2] and 26.1% with Tobacco mosaic virus [3]. In addition, the inhibition of growth at 500 µg/mL in the assay with Tobacco mosaic virus [4] was 32.5%.

With `COc1cc2cc(CN3CCC[C@H]3CBr)c3cc(OC)c(OC)cc3c2cc1OC`, the figures for the Activity in the assay on Tobacco mosaic virus [1], in the assay with Tobacco mosaic virus [2] and in the assay on Tobacco mosaic virus [3] were 16.3%, 20.3% and 21.1%, respectively. The inhibition of growth at 500 µg/mL with Tobacco mosaic virus [4] came to 32.1%.

For `COC(=O)[C@@H]1CCCN1Cc1c(Br)c2cc(OC)c(OC)cc2c2cc(OC)c(OC)cc12`, the figures for the Activity in the assay with Tobacco mosaic virus [1], with Tobacco mosaic virus [2] and in the assay on Tobacco mosaic virus [3] were 27.8%, 21.4% and 33.3%, respectively. In addition, in the assay on Tobacco mosaic virus [4], the inhibition of growth at 500 µg/mL amounted to 19.6%.

Turning to `CCN(CC)C(=O)[C@@H]1CCCCN1Cc1c(Br)c2cc(OC)c(OC)cc2c2cc(OC)c(OC)cc12`, the Activity in the assay on Tobacco mosaic virus [1] was 26.3%; with Tobacco mosaic virus [2], 21.5%; in the assay on Tobacco mosaic virus [3], 28.5%. Besides, the inhibition of growth at 500 µg/mL with Tobacco mosaic virus [4] was 19.7%.

As for `CCN(CC)C(=O)[C@@H]1CCCN1Cc1c(Br)c2cc(OC)c(OC)cc2c2cc(OC)ccc12`, the values for the Activity with Tobacco mosaic virus [1], in the assay with Tobacco mosaic virus [2] and in the assay on Tobacco mosaic virus [3] were 14.2%, 15.7% and 18.9%, respectively. The inhibition of growth at 500 µg/mL in the assay with Tobacco mosaic virus [4] stood at 23.5%.

Turning to `CCN(CC)C(=O)[C@H]1CCCN1Cc1c(Br)c2ccc(OC)cc2c2cc(OC)c(OC)cc12`, the Activity with Tobacco mosaic virus [1] is recorded as 31.6%; in the assay on Tobacco mosaic virus [2], 26.9%; with Tobacco mosaic virus [3], 27.1%. The inhibition of growth at 500 µg/mL in the assay with Tobacco mosaic virus [4] is 35.6%.

For the compound `COc1ccc2c(CN3CCC[C@H]3C(N)=O)c(Br)c3cc(OC)c(OC)cc3c2c1`, the Activity with Tobacco mosaic virus [1] amounted to 5.6%; with Tobacco mosaic virus [2] it was 14.5%; with Tobacco mosaic virus [3], 0%. For the same compound, in the assay with Tobacco mosaic virus [4], the inhibition of growth at 500 µg/mL was found to be 0%.

For the compound `CCN(CC)C(=O)[C@@H]1CCCN1Cc1c(Br)c2ccc(OC)c(Br)c2c2cc(OC)c(OC)cc12`, the Activity with Tobacco mosaic virus [1] is listed as 22.3%; in the assay with Tobacco mosaic virus [2], 17.8%; in the assay with Tobacco mosaic virus [3], 15.3%. In addition, in the assay with Tobacco mosaic virus [4], the inhibition of growth at 500 µg/mL is 19.6%.

Take `COc1ccc(/C=C(/C(=O)O)c2ccc(OC)c(OC)c2)cc1OC`: the Activity in the assay on Tobacco mosaic virus [1] amounted to 2.7%; with Tobacco mosaic virus [2], 4.1%; in the assay on Tobacco mosaic virus [3], 1.9%. The inhibition of growth at 500 µg/mL with Tobacco mosaic virus [4] came out at 2.3%.

For `COc1cc2cc(C(=O)N3CCC[C@H]3C(N)=O)c3cc(OC)c(OC)cc3c2cc1OC`, the Activity in the assay with Tobacco mosaic virus [1] is 23.5%; in the assay with Tobacco mosaic virus [2], 25.3%; in the assay on Tobacco mosaic virus [3] it was 24.3%. The inhibition of growth at 500 µg/mL with Tobacco mosaic virus [4] was found to be 27%.

As to `COc1cc2cc(C(=O)N3CCC[C@H]3C=O)c3cc(OC)c(OC)cc3c2cc1OC`, the Activity worked out at 20.3% in the assay with Tobacco mosaic virus [1], 15.2% with Tobacco mosaic virus [2] and 21.4% with Tobacco mosaic virus [3]. Also, the inhibition of growth at 500 µg/mL with Tobacco mosaic virus [4] was determined as 22.2%.

Regarding `COc1cc2cc(C(=O)O)c3cc(OC)c(OC)cc3c2cc1OC`, the Activity came to 3.6% with Tobacco mosaic virus [1], 4.2% in the assay with Tobacco mosaic virus [2] and 4.8% with Tobacco mosaic virus [3]. In addition, the inhibition of growth at 500 µg/mL with Tobacco mosaic virus [4] was 0%.

As for `COc1cc2cc(CN3C(=O)CC[C@H]3C(=O)O)c3cc(OC)c(OC)cc3c2cc1OC`, the Activity is 25.6% with Tobacco mosaic virus [1], 33.7% in the assay on Tobacco mosaic virus [2] and 35.3% with Tobacco mosaic virus [3]. Besides, the inhibition of growth at 500 µg/mL in the assay on Tobacco mosaic virus [4] is 32.4%.

Regarding `COc1cc2c(Br)c(CN3CCC[C@H]3C(=O)O)c3cc(OC)c(OC)cc3c2cc1OC`, the Activity in the assay with Tobacco mosaic virus [1] is recorded as 13.5%; in the assay with Tobacco mosaic virus [2], 17%; with Tobacco mosaic virus [3] it was 10.2%. Also, the inhibition of growth at 500 µg/mL in the assay on Tobacco mosaic virus [4] amounted to 20.4%.
